# Measurements from ChEMBL document CHEMBL3576819, “Design, synthesis, biological evaluation and molecular docking studies of phenylpropanoid derivatives as potent anti-hepatitis B virus agents” (Eur J Med Chem, 2015).
# Tests used:
# [1] = Cytotoxicity against human HepG2.2.15 cells assessed as cell death after 9 days by MTT assay; format: cell-based, HepG2 2.2.15
# Outline: (§1)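 HepG2.2.15 cells (MEM, 10% FBS, 380 µg/ml G418, 37 °C, 5% CO2) seeded at 1×10^5 cells/ml, cultured 24 h, then exposed to various drug concentrations; drug-containing medium renewed every 3 d. OD read at 450 nm after 9 days; percent cell death calculated; CC50 = concentration killing 50% of cells. Means of at least two experiments.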
# Hepatitis B virus [2] = assay: Antiviral activity against Hepatitis B virus infected in human HepG2.2.15 cells assessed as inhibition of HBsAg secretion by ELISA; format: functional, organism-based; conditions: HepG2 2.2.15
# Outline: (§2)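 HepG2.2.15 cells (MEM, 10% FBS, 380 µg/ml G418) seeded at 1×10^5 cells/ml, held 24 h at 37 °C, then treated with various drug concentrations; medium with drug renewed every 3 d for up to 9 d. Culture medium sampled on days 3, 6 and 9, stored at -20 °C, and assayed for secreted antigen. Lamivudine as positive control; IC50 = 50% inhibition of secretion; means of at least two experiments.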
# [3] = Selectivity index, ratio of CC50 for human HepG2.2.15 cells to IC50 for Hepatitis B virus infected in human HepG2.2.15 cells assessed as inhibition of HBsAg secretion; format: functional
# Outline: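 Selectivity index computed as CC50/IC50, with CC50 from cell death of HepG2.2.15 cells after 9 days of treatment (OD 450 nm) and IC50 from 50% inhibition of HBeAg or HBsAg secretion in the same cells; medium with drug renewed every 3 d.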
# Hepatitis B virus [4] = assay: Antiviral activity against Hepatitis B virus infected in human HepG2.2.15 cells assessed as inhibition of HBeAg secretion by ELISA; format: functional, organism-based; conditions: HepG2 2.2.15; outline: as §2
# Hepatitis B virus [5] = assay: Antiviral activity against Hepatitis B virus infected in human HepG2.2.15 cells assessed as inhibition of HBsAg secretion at 150 uM after 3 days by ELISA; format: functional; conditions: HepG2 2.2.15, 72 h; outline: as §2
# Hepatitis B virus [6] = assay: Antiviral activity against Hepatitis B virus infected in human HepG2.2.15 cells assessed as inhibition of HBsAg secretion at 75 uM after 3 days by ELISA; format: functional; conditions: HepG2 2.2.15, 72 h; outline: as §2
# Hepatitis B virus [7] = assay: Antiviral activity against Hepatitis B virus infected in human HepG2.2.15 cells assessed as inhibition of HBsAg secretion at 37.5 uM after 3 days by ELISA; format: functional; conditions: HepG2 2.2.15, 72 h; outline: as §2
# Hepatitis B virus [8] = assay: Antiviral activity against Hepatitis B virus infected in human HepG2.2.15 cells assessed as inhibition of HBsAg secretion at 300 uM after 6 days by ELISA; format: functional; conditions: HepG2 2.2.15, 144 h; outline: as §2
# Hepatitis B virus [9] = assay: Antiviral activity against Hepatitis B virus infected in human HepG2.2.15 cells assessed as inhibition of HBsAg secretion at 75 uM after 6 days by ELISA; format: functional; conditions: HepG2 2.2.15, 144 h; outline: as §2
# Hepatitis B virus [10] = assay: Antiviral activity against Hepatitis B virus infected in human HepG2.2.15 cells assessed as inhibition of HBsAg secretion at 300 uM after 9 days by ELISA; format: functional; conditions: HepG2 2.2.15, 216 h; outline: as §2
# Hepatitis B virus [11] = assay: Antiviral activity against Hepatitis B virus infected in human HepG2.2.15 cells assessed as inhibition of HBsAg secretion at 150 uM after 9 days by ELISA; format: functional; conditions: HepG2 2.2.15, 216 h; outline: as §2
# Hepatitis B virus [12] = assay: Antiviral activity against Hepatitis B virus infected in human HepG2.2.15 cells assessed as inhibition of HBsAg secretion at 75 uM after 9 days by ELISA; format: functional; conditions: HepG2 2.2.15, 216 h; outline: as §2
# Hepatitis B virus [13] = assay: Antiviral activity against Hepatitis B virus infected in human HepG2.2.15 cells assessed as inhibition of HBsAg secretion at 37.5 uM after 9 days by ELISA; format: functional; conditions: HepG2 2.2.15, 216 h; outline: as §2
# Hepatitis B virus [14] = assay: Antiviral activity against Hepatitis B virus infected in human HepG2.2.15 cells assessed as cell survival at 300 uM after 9 days (reference value: 100%); format: functional; conditions: HepG2 2.2.15, 216 h; outline: as §1
# Hepatitis B virus [15] = assay: Antiviral activity against Hepatitis B virus infected in human HepG2.2.15 cells assessed as cell survival at 75 uM after 9 days (reference value: 100%); format: functional; conditions: HepG2 2.2.15, 216 h; outline: as §1
# Hepatitis B virus [16] = assay: Antiviral activity against Hepatitis B virus infected in human HepG2.2.15 cells assessed as cell survival at 37.5 uM after 9 days (reference value: 100%); format: functional; conditions: HepG2 2.2.15, 216 h; outline: as §1
# Hepatitis B virus [17] = assay: Antiviral activity against Hepatitis B virus infected in human HepG2.2.15 cells assessed as inhibition of HBeAg secretion at 150 uM after 3 days by ELISA; format: functional; conditions: HepG2 2.2.15, 72 h; outline: as §2
# Hepatitis B virus [18] = assay: Antiviral activity against Hepatitis B virus infected in human HepG2.2.15 cells assessed as inhibition of HBeAg secretion at 150 uM after 6 days by ELISA; format: functional; conditions: HepG2 2.2.15, 144 h; outline: as §2
# Hepatitis B virus [19] = assay: Antiviral activity against Hepatitis B virus infected in human HepG2.2.15 cells assessed as inhibition of HBeAg secretion at 37.5 uM after 6 days by ELISA; format: functional; conditions: HepG2 2.2.15, 144 h; outline: as §2
# Hepatitis B virus [20] = assay: Antiviral activity against Hepatitis B virus infected in human HepG2.2.15 cells assessed as inhibition of HBeAg secretion at 75 uM after 9 days by ELISA; format: functional; conditions: HepG2 2.2.15, 216 h; outline: as §2
# Hepatitis B virus [21] = assay: Antiviral activity against Hepatitis B virus infected in human HepG2.2.15 cells assessed as inhibition of HBV DNA copies per uL at 150 uM after 3 days by real-time fluorescence quantitative PCR analysis; format: functional; conditions: HepG2 2.2.15, 72 h
# Hepatitis B virus [22] = assay: Antiviral activity against Hepatitis B virus infected in human HepG2.2.15 cells assessed as inhibition of HBV DNA copies per uL at 75 uM after 3 days by real-time fluorescence quantitative PCR analysis; format: functional; conditions: HepG2 2.2.15, 72 h
# Hepatitis B virus [23] = assay: Antiviral activity against Hepatitis B virus infected in human HepG2.2.15 cells assessed as inhibition of HBV DNA copies per uL at 37.5 uM after 3 days by real-time fluorescence quantitative PCR analysis; format: functional; conditions: HepG2 2.2.15, 72 h
# Hepatitis B virus [24] = assay: Antiviral activity against Hepatitis B virus infected in human HepG2.2.15 cells assessed as inhibition of HBV DNA copies per uL at 300 uM after 6 days by real-time fluorescence quantitative PCR analysis; format: functional; conditions: HepG2 2.2.15, 144 h
# Hepatitis B virus [25] = assay: Antiviral activity against Hepatitis B virus infected in human HepG2.2.15 cells assessed as inhibition of HBV DNA copies per uL at 150 uM after 6 days by real-time fluorescence quantitative PCR analysis; format: functional; conditions: HepG2 2.2.15, 144 h
# Hepatitis B virus [26] = assay: Antiviral activity against Hepatitis B virus infected in human HepG2.2.15 cells assessed as inhibition of HBV DNA copies per uL at 75 uM after 6 days by real-time fluorescence quantitative PCR analysis; format: functional; conditions: HepG2 2.2.15, 144 h
# Hepatitis B virus [27] = assay: Antiviral activity against Hepatitis B virus infected in human HepG2.2.15 cells assessed as inhibition of HBV DNA copies per uL at 37.5 uM after 6 days by real-time fluorescence quantitative PCR analysis; format: functional; conditions: HepG2 2.2.15, 144 h
# Hepatitis B virus [28] = assay: Antiviral activity against Hepatitis B virus infected in human HepG2.2.15 cells assessed as inhibition of HBV DNA copies per uL at 300 uM after 9 days by real-time fluorescence quantitative PCR analysis; format: functional; conditions: HepG2 2.2.15, 216 h
# Hepatitis B virus [29] = assay: Antiviral activity against Hepatitis B virus infected in human HepG2.2.15 cells assessed as inhibition of HBV DNA copies per uL at 37.5 uM after 9 days by real-time fluorescence quantitative PCR analysis; format: functional; conditions: HepG2 2.2.15, 216 h
SMILES,CC50 at 216 h [1] [µM],IC50 (Hepatitis B virus [2]) [µM],Ratio CC50/IC50 [3],IC50 (Hepatitis B virus [4]) [µM],inhibition at 150 µM (Hepatitis B virus [5]) [%],inhibition at 75 µM (Hepatitis B virus [6]) [%],inhibition at 37.5 µM (Hepatitis B virus [7]) [%],inhibition at 300 µM (Hepatitis B virus [8]) [%],inhibition at 75 µM (Hepatitis B virus [9]) [%],inhibition at 300 µM (Hepatitis B virus [10]) [%],inhibition at 150 µM (Hepatitis B virus [11]) [%],inhibition at 75 µM (Hepatitis B virus [12]) [%],inhibition at 37.5 µM (Hepatitis B virus [13]) [%],viability at 300 µM (Hepatitis B virus [14]) [%],viability at 75 µM (Hepatitis B virus [15]) [%],viability at 37.5 µM (Hepatitis B virus [16]) [%],inhibition at 150 µM (Hepatitis B virus [17]) [%],inhibition at 150 µM (Hepatitis B virus [18]) [%],inhibition at 37.5 µM (Hepatitis B virus [19]) [%],inhibition at 75 µM (Hepatitis B virus [20]) [%],further results
O=C(/C=C/c1ccc2c(c1)OCO2)O/N=C/c1ccccn1,253,14.2,17.85,6.2,63.8,58,36.4,88.7,67.3,93,86.9,78.4,70.7,35.1,72.9,79.3,55.9,77.6,66.5,89.8,inhibition at 150 µM (Hepatitis B virus [21]): 45.8%; inhibition at 75 µM (Hepatitis B virus [22]): 36.9%; inhibition at 37.5 µM (Hepatitis B virus [23]): 30.4%; inhibition at 300 µM (Hepatitis B virus [24]): 68.8%; inhibition at 150 µM (Hepatitis B virus [25]): 61.6%; inhibition at 75 µM (Hepatitis B virus [26]): 47.6%; inhibition at 37.5 µM (Hepatitis B virus [27]): 38.1%; inhibition at 300 µM (Hepatitis B virus [28]): 85.8%; inhibition at 37.5 µM (Hepatitis B virus [29]): 58.4%
COc1cc(/C=C/C(=O)O/N=C/c2ccco2)cc2c1OCO2,820,63.5,12.9,75.3,56.3,38.8,22.3,70.7,40.1,77.2,67.3,57.7,36.5,89.3,95.4,109,51.5,55.5,30.7,56.9,inhibition at 150 µM (Hepatitis B virus [21]): 40.7%; inhibition at 75 µM (Hepatitis B virus [22]): 29.4%; inhibition at 37.5 µM (Hepatitis B virus [23]): 19.8%; inhibition at 300 µM (Hepatitis B virus [24]): 57.4%; inhibition at 150 µM (Hepatitis B virus [25]): 42.9%; inhibition at 75 µM (Hepatitis B virus [26]): 39.4%; inhibition at 37.5 µM (Hepatitis B virus [27]): 27.6%; inhibition at 300 µM (Hepatitis B virus [28]): 61.5%; inhibition at 37.5 µM (Hepatitis B virus [29]): 30.5%
COc1cc(/C=C/C(=O)O/N=C/c2ccccn2)cc2c1OCO2,645,62.8,10.27,72.9,41.2,27.2,17.2,76.6,43.9,81.3,70,65.8,30.4,67.2,94.2,101,45.5,63.5,22.7,57.3,inhibition at 150 µM (Hepatitis B virus [21]): 34.9%; inhibition at 75 µM (Hepatitis B virus [22]): 28.6%; inhibition at 37.5 µM (Hepatitis B virus [23]): 21.6%; inhibition at 300 µM (Hepatitis B virus [24]): 52.9%; inhibition at 150 µM (Hepatitis B virus [25]): 44.8%; inhibition at 75 µM (Hepatitis B virus [26]): 39.2%; inhibition at 37.5 µM (Hepatitis B virus [27]): 26.9%; inhibition at 300 µM (Hepatitis B virus [28]): 67.5%; inhibition at 37.5 µM (Hepatitis B virus [29]): 36.7%
Nc1ccn([C@@H]2CS[C@H](CO)O2)c(=O)n1 [LAMIVUDINE],568,235,2.42,267,28.6,22,11.6,43.6,24.1,60.4,55.9,33.1,25.2,75.2,95.9,118,23.9,31.1,12.8,34.2,inhibition at 150 µM (Hepatitis B virus [21]): 46.6%; inhibition at 75 µM (Hepatitis B virus [22]): 46%; inhibition at 37.5 µM (Hepatitis B virus [23]): 40%; inhibition at 300 µM (Hepatitis B virus [24]): 71.6%; inhibition at 150 µM (Hepatitis B virus [25]): 66.8%; inhibition at 75 µM (Hepatitis B virus [26]): 58.9%; inhibition at 37.5 µM (Hepatitis B virus [27]): 38.6%; inhibition at 300 µM (Hepatitis B virus [28]): 86.4%; inhibition at 37.5 µM (Hepatitis B virus [29]): 69.4%
